Results as given in ChEMBL document CHEMBL1821632 (2011).
Active and inactive are the calls of the source. The calls are words filed in the database; no cut-off is given here.

Columns and labels:
[1] = tested on: Lipid bilayer; assay: Binding affinity to dipalmitoyl phosphatidyl choline lipid bilayer assessed as decrease in pre-transition temperature by DSC technique
[2] = tested on: Lipid bilayer; assay: Binding affinity to dipalmitoyl phosphatidyl choline lipid bilayer assessed as decrease in pre-transition temperature at compound to lipid molar ratio of 1:1 by DSC technique
Procedure, shortened: (§1)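 DPPC bilayers carried additive at additive:lipid molar ratios of 0:100, 1:5, 1:2 or 1:1. Samples were degassed under vacuum and scanned by DSC from 20 to 60 °C at 10 °C/h. The pre-transition and main transition (Tm) temperatures were read from the thermograms and compared with the additive-free lipid.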

[3] = tested on: Lipid bilayer; assay: Binding affinity to dipalmitoyl phosphatidyl choline lipid bilayer assessed as decrease in pre-transition temperature at compound to lipid molar ratio of 1:5 by DSC technique
Procedure, shortened: as §1

[4] = (§2) Antifertility activity against goat epididymis sperm cells assessed as loss of sperm motility at 1.25 mM by Sander-Cramer test; assay type: functional, Capra hircus
Procedure, shortened: (§3)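 Sperm came from the cauda epididymis of goats. Tissue pieces were allowed to settle out, and the cells were washed, pelleted and resuspended in buffer. Cells were diluted in Dulbecco buffer (control) or in 1.25 mM drug solution. Motility was scored by the Sander-Cramer method, examining at least six microscope fields per slide at 1 h and 2 h of incubation.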

[5] = tested on: Sperm; assay: as §2; assay type: functional; details: Capra hircus
Procedure, shortened: as §3

[6] = tested on: Lipid bilayer; assay: Binding affinity to dipalmitoyl phosphatidyl choline lipid bilayer assessed as decrease in main transition temperature at compound to lipid molar ratio of 1:5 by DSC technique
Procedure, shortened: as §1

[7] = tested on: Lipid bilayer; assay: Binding affinity to dipalmitoyl phosphatidyl choline lipid bilayer assessed as decrease in main transition temperature at compound to lipid molar ratio of 1:1 by DSC technique
Procedure, shortened: as §1

[8] = tested on: Lipid bilayer; assay: Binding affinity to dipalmitoyl phosphatidyl choline lipid bilayer assessed as decrease in main transition temperature by DSC technique
[9] = tested on: Sperm; assay: Antifertility activity against goat epididymis sperm cells assessed as inhibition of sperm motility at 1.25 mM after 1 hr by Sander-Cramer test; assay type: functional; details: Capra hircus
Procedure, shortened: as §3

| Compound | Activity [1] | Activity [2] | Activity [3] | Activity [4] [%] | inhibition [5] | Tm [6] [°C] | Tm [7] [°C] | Tm [8] [°C] | inhibition [9] |
| --- | --- | --- | --- | --- | --- | --- | --- | --- | --- |
| CCOC(=O)C1=C(C)NC(C)=C(C(=O)OCC)C1c1ccc(Cl)cc1 | Active | Active | Active | 25 | – | – | – | – | – |
| CCOC(=O)C1=C(C)NC(C)=C(C(=O)OCC)C1c1ccccc1O | Active | Active | Active | – | Active | – | – | – | – |
| CCOC(=O)C1=C(C)NC(C)=C(C(=O)OCC)C1c1ccccc1 | Active | Active | Active | 25 | – | – | – | – | – |
| COC(=O)C1=C(C)NC(C)=C(C(=O)OC)C1c1ccccc1[N+](=O)[O-] | Active | Active | Active | – | – | – | – | – | – |
| O=C(O)c1cc(/N=N/c2ccc(S(=O)(=O)Nc3ccccn3)cc2)ccc1O | Active | Active | Active | – | – | – | – | – | – |
| CCOC(=O)C1=C(C)NC(C)=C(C(=O)OCC)C1c1ccc(O)cc1 | Active | Active | Active | – | – | 4.25 | 4.25 | 4.25 | Active |
